Measured values published in ChEMBL document CHEMBL1132197, “Stereospecific synthesis, structure-activity relationship, and oral bioavailability of tetrahydropyrimidin-2-one HIV protease inhibitors” (J Med Chem, 1999).

Legend:
[1] = target: Human immunodeficiency virus type 1 protease (Human immunodeficiency virus 1, UniProt Q72874); assay: Inhibition constant of HIV protease inhibitors
Outline: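 HIV protease (HIVPR) inhibition constant was determined by monitoring cleavage of a fluorescent peptide substrate, with products separated and quantified by HPLC.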

MT2 = assay: Antiviral activity by measuring its effect on the accumulation of viral RNA transcripts on infection of MT-2 cells with HIV-1 RF.; format: functional; details: Homo sapiens
Outline: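 Viral RNA transcript accumulation read 3 days after HIV-1 RF infection of MT-2 cells. IC90 is the concentration cutting viral RNA by 90% versus an untreated infected culture. TC50 came from MTT dye reduction in uninfected MT-2 cultures grown 3 days with compound.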

[2] = The maximum plasma concentration (Cmax) is the observed peak plasma concentration after an oral dose on rat.; format: ADME, organism-based; parameters: route oral
Outline: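 Rats dosed orally in groups at 10 mg/kg, in a formulation of propylene glycol, poly(ethylene glycol) 400 and water. Cmax is the observed peak plasma concentration after the oral dose.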

Nc1cccc(CN2C(=O)N[C@H](CCc3ccccc3)[C@@H](O)[C@H]2Cc2ccccc2)c1
Ki [1]: 6.2 nM | IC90 (MT2): 4330 nM

N#Cc1cccc(CN2C(=O)N[C@H](CCc3ccccc3)[C@@H](O)[C@H]2Cc2ccccc2)c1
Ki [1]: 15 nM

Nc1[nH]nc2ccc(CN3C(=O)N(Cc4ccc5n[nH]c(N)c5c4)[C@H](Cc4ccccc4)[C@H](O)[C@H]3CCc3ccccc3)cc12
Ki [1]: 0.03 nM | IC90 (MT2): 383 nM

Nc1[nH]nc2ccc(CN3C(=O)N[C@H](CCc4ccccc4)[C@@H](O)[C@H]3Cc3ccccc3)cc12
Ki [1]: 0.38 nM | IC90 (MT2): 549 nM

CNc1cccc(CN2C(=O)N(Cc3cccc(NC)c3)[C@H](Cc3ccccc3)[C@H](O)[C@H]2CCc2ccccc2)c1
IC90 (MT2): 328 nM

N#Cc1cc(CN2C(=O)N(Cc3ccc(F)c(C#N)c3)[C@H](Cc3ccccc3)[C@H](O)[C@H]2CCc2ccccc2)ccc1F
Ki [1]: 230 nM

N#Cc1cc(CN2C(=O)N[C@H](CCc3ccccc3)[C@@H](O)[C@H]2Cc2ccccc2)ccc1F
Ki [1]: 110 nM

Nc1[nH]nc2ccc(CN3C(=O)N(Cc4ccccc4)[C@H](Cc4ccccc4)[C@H](O)[C@H]3CCc3ccccc3)cc12
Ki [1]: 0.65 nM | IC90 (MT2): 71 nM

N=C(NO)c1cc(CN2C(=O)N(Cc3ccc(F)c(C(=N)NO)c3)[C@H](Cc3ccccc3)[C@H](O)[C@H]2CCc2ccccc2)ccc1F
Ki [1]: 0.06 nM | IC90 (MT2): 51 nM

N#Cc1cccc(CN2C(=O)N(Cc3cccc(C#N)c3)[C@H](Cc3ccccc3)[C@H](O)[C@H]2CCc2ccccc2)c1
IC90 (MT2): 1600 nM

N#Cc1cccc(CN2C(=O)N(Cc3cccc(C#N)c3)[C@H](Cc3ccc(F)cc3)[C@H](O)[C@H]2CCc2ccc(F)cc2)c1
Ki [1]: 14 nM | IC90 (MT2): 1560 nM

N/C(=N\O)c1cccc(CN2C(=O)N3C(Cc4ccccc4)[C@@H]3[C@@H](O)[C@H]2Cc2ccccc2)c1 (some centres undefined)
Ki [1]: 12 nM

NC(=O)c1cccc(CN2C(=O)N[C@H](CCc3ccccc3)[C@@H](O)[C@H]2Cc2ccccc2)c1
Ki [1]: 5.6 nM

Nc1cccc(CN2C(=O)N(Cc3ccc4[nH]ncc4c3)[C@H](Cc3ccccc3)[C@H](O)[C@H]2CCc2ccccc2)c1
Ki [1]: 0.08 nM | IC90 (MT2): 13 nM

NC(=O)c1cccc(CN2C(=O)N(Cc3cccc(C(N)=O)c3)[C@H](Cc3ccc(F)c(F)c3)[C@H](O)[C@H]2CCc2ccc(F)c(F)c2)c1
Ki [1]: 0.15 nM | IC90 (MT2): 90 nM

O=C(Nc1nccs1)c1cccc(CN2C(=O)N(Cc3cccc(C(=O)Nc4nccs4)c3)[C@H](Cc3ccccc3)[C@H](O)[C@H]2CCc2ccccc2)c1
Ki [1]: 0.03 nM | IC90 (MT2): 31 nM

O=C1N(CC2CC2)[C@H]([C@@H](O)Cc2ccccc2)[C@@H](O)[C@@H](Cc2ccccc2)N1CC1CC1
Ki [1]: 410 nM

O=C1N(Cc2cccc(-c3cc[nH]n3)c2)[C@H](Cc2ccccc2)[C@H](O)[C@@H](O)[C@@H](Cc2ccccc2)N1Cc1cccc(-c2cc[nH]n2)c1
Cmax [2]: 70 nM

N#Cc1cc(CN2C(=O)N(Cc3ccccc3)[C@H](CCc3ccccc3)[C@@H](O)[C@H]2Cc2ccccc2)ccc1F
Ki [1]: 40 nM

N/C(=N\O)c1cccc(CN2C(=O)N(Cc3cccc(N)c3)[C@H](Cc3ccccc3)[C@H](O)[C@H]2CCc2ccccc2)c1
Ki [1]: 0.02 nM | IC90 (MT2): 17 nM

NC(=O)c1cccc(CN2C(=O)N3C(Cc4ccccc4)[C@@H]3[C@@H](O)[C@H]2Cc2ccccc2)c1 (some centres undefined)
Ki [1]: 320 nM

NC(=O)c1cc(CN2C(=O)N[C@H](CCc3ccccc3)[C@@H](O)[C@H]2Cc2ccccc2)ccc1F
Ki [1]: 14 nM

Nc1noc2ccc(CN3C(=O)N(Cc4ccc5onc(N)c5c4)[C@H](Cc4ccccc4)[C@H](O)[C@H]3CCc3ccccc3)cc12
Ki [1]: 0.41 nM | IC90 (MT2): 132 nM

Nc1cccc(CN2C(=O)N(Cc3cccc(N)c3)[C@H](Cc3ccccc3)[C@H](O)[C@@H](O)[C@H]2Cc2ccccc2)c1 [MOZENAVIR]
Cmax [2]: 2250 nM

[N-]=[N+]=N[C@@H](Cc1ccccc1)[C@@H]1[C@@H](O)[C@@H](Cc2ccccc2)N(Cc2ccc3ccccc3c2)C(=O)N1Cc1ccc2ccccc2c1
Ki [1]: 330 nM

N#Cc1cccc(CN2C(=O)N(Cc3cccc(N)c3)[C@H](Cc3ccccc3)[C@H](O)[C@H]2CCc2ccccc2)c1
Ki [1]: 1.6 nM | IC90 (MT2): 565 nM

O=C1N(Cc2ccc3ccccc3c2)[C@H](/C=C/c2ccccc2)[C@@H](O)[C@@H](Cc2ccccc2)N1Cc1ccc2ccccc2c1
Ki [1]: 280 nM

O=C1N(Cc2ccc3c[nH]nc3c2)[C@H](CCc2ccccc2)[C@@H](O)[C@@H](Cc2ccccc2)N1Cc1ccc2c[nH]nc2c1
Ki [1]: 0.06 nM | IC90 (MT2): 32 nM

Nc1cccc(CN2C(=O)N(Cc3ccc4[nH]ncc4c3)[C@H](CCc3ccccc3)[C@@H](O)[C@H]2Cc2ccccc2)c1
Ki [1]: 0.1 nM | IC90 (MT2): 16 nM

O=C1N(Cc2ccccc2)[C@H](CCc2ccccc2)[C@@H](O)[C@@H](Cc2ccccc2)N1Cc1ccccc1
IC90 (MT2): 2800 nM

Nc1cc(CN2C(=O)N(Cc3ccc(F)c(N)c3)[C@H](Cc3ccccc3)[C@H](O)[C@H]2CCc2ccccc2)ccc1F
IC90 (MT2): 36 nM

O=C1[C@@H](CCc2ccccc2)N(Cc2ccccc2)C(=O)N(Cc2ccccc2)[C@@H]1Cc1ccccc1
Ki [1]: 1500 nM

NC(=O)c1cccc(CN2C(=O)N(Cc3cccc(N)c3)[C@H](Cc3ccccc3)[C@H](O)[C@H]2CCc2ccccc2)c1
Ki [1]: 0.06 nM | IC90 (MT2): 24 nM

O=C1N(Cc2ccccc2)[C@H](/C=C/c2ccccc2)[C@@H](O)[C@@H](Cc2ccccc2)N1Cc1ccccc1
Ki [1]: 460 nM

O=C(O)c1cccc(CN2C(=O)N(Cc3cccc(C(=O)O)c3)[C@H](Cc3ccccc3)[C@H](O)[C@H]2CCc2ccccc2)c1
Ki [1]: 0.87 nM

O=C1N(Cc2ccccc2)C[C@@H](O)[C@@H](Cc2ccccc2)N1Cc1ccccc1
Ki [1]: 2400 nM

NC(=O)c1cccc(CN2C(=O)N(Cc3cccc(C(N)=O)c3)[C@H](Cc3ccccc3)[C@H](O)[C@H]2CCc2ccccc2)c1
Ki [1]: 0.09 nM

O=C1N[C@H](Cc2ccccc2)[C@H](O)[C@@H](CCc2ccccc2)N1Cc1ccc2[nH]ncc2c1
Ki [1]: 44 nM

N=C(NO)c1cccc(CN2C(=O)N(Cc3cccc(C(=N)NO)c3)[C@H](Cc3ccc(F)cc3)[C@H](O)[C@H]2CCc2ccc(F)cc2)c1
Ki [1]: 0.02 nM | IC90 (MT2): 49 nM

O=C1N(Cc2ccccc2)[C@H]([C@@H](Br)Cc2ccccc2)[C@@H](O)[C@@H](Cc2ccccc2)N1Cc1ccccc1
Ki [1]: 185 nM

Cc1ccc(NC(=O)c2cccc(CN3C(=O)N(Cc4cccc(C(=O)Nc5ccc(C)cn5)c4)[C@H](Cc4ccccc4)[C@H](O)[C@H]3CCc3ccccc3)c2)nc1
Ki [1]: 0.08 nM | IC90 (MT2): 26 nM

Cc1n[nH]c2ccc(CN3C(=O)N(Cc4ccc5[nH]nc(C)c5c4)[C@H](Cc4ccccc4)[C@H](O)[C@H]3CCc3ccccc3)cc12
Ki [1]: 0.1 nM | IC90 (MT2): 18 nM

CC(=O)c1cccc(CN2C(=O)N(Cc3cccc(C(C)=O)c3)[C@H](Cc3ccccc3)[C@H](O)[C@@H](O)[C@H]2Cc2ccccc2)c1
Cmax [2]: 500 nM

O=C1N(Cc2cccc(CO)c2)[C@H](Cc2ccccc2)[C@H](O)[C@@H](O)[C@@H](Cc2ccccc2)N1Cc1cccc(CO)c1
IC90 (MT2): 38 nM | Cmax [2]: 830 nM

N/C(=N\O)c1cc(CN2C(=O)N[C@H](CCc3ccccc3)[C@@H](O)[C@H]2Cc2ccccc2)ccc1F
Ki [1]: 1.4 nM | IC90 (MT2): 3780 nM

O=C1N(Cc2cccc(CO)c2)[C@H]([C@@H](Br)Cc2ccccc2)[C@@H](O)[C@@H](Cc2ccccc2)N1Cc1cccc(CO)c1
Ki [1]: 11 nM | IC90 (MT2): 2100 nM

O=C1N(CC2CC2)[C@H](CCc2ccccc2)[C@@H](O)[C@@H](Cc2ccccc2)N1CC1CC1
Ki [1]: 9.8 nM

O=C1N[C@H](CCc2ccccc2)[C@@H](O)[C@@H](Cc2ccccc2)N1Cc1cccc(O)c1
Ki [1]: 2.6 nM | IC90 (MT2): 4800 nM

NC(=O)c1cc(CN2C(=O)N(Cc3ccc(F)c(C(N)=O)c3)[C@H](Cc3ccccc3)[C@H](O)[C@H]2CCc2ccccc2)ccc1F
IC90 (MT2): 490 nM

O=C1N(Cc2cccc(O)c2)[C@H](Cc2ccccc2)[C@H](O)[C@@H](O)[C@@H](Cc2ccccc2)N1Cc1cccc(O)c1
IC90 (MT2): 54 nM | Cmax [2]: 810 nM

Nc1[nH]nc2ccc(CN3C(=O)N(Cc4ccccc4)[C@H](CCc4ccccc4)[C@@H](O)[C@H]3Cc3ccccc3)cc12
Ki [1]: 0.28 nM | IC90 (MT2): 126 nM

Cc1n[nH]c2ccc(CN3C(=O)N(Cc4cccc(N)c4)[C@H](Cc4ccccc4)[C@H](O)[C@H]3CCc3ccccc3)cc12
Ki [1]: 0.13 nM | IC90 (MT2): 32 nM

O=C1N[C@H](CCc2ccccc2)[C@@H](O)[C@@H](Cc2ccccc2)N1Cc1ccc2[nH]ncc2c1
Ki [1]: 1.2 nM | IC90 (MT2): 590 nM

Nc1ccc(CN2C(=O)N(Cc3ccc(N)c(F)c3)[C@H](Cc3ccccc3)[C@H](O)[C@H]2CCc2ccccc2)cc1F
IC90 (MT2): 539 nM

N/C(=N\O)c1cccc(CN2C(=O)N(CC3CC3)[C@H](CCc3ccccc3)[C@@H](O)[C@H]2Cc2ccccc2)c1
Ki [1]: 0.48 nM | IC90 (MT2): 36 nM

Nc1cccc(CN2C(=O)N(Cc3ccc4[nH]nc(N)c4c3)[C@H](CCc3ccccc3)[C@@H](O)[C@H]2Cc2ccccc2)c1
Ki [1]: 0.1 nM | IC90 (MT2): 53 nM

N=C(NO)c1cccc(CN2C(=O)N(Cc3cccc(C(=N)NO)c3)[C@H](Cc3ccc(F)c(F)c3)[C@H](O)[C@H]2CCc2ccc(F)c(F)c2)c1
Ki [1]: 0.01 nM | IC90 (MT2): 117 nM

Nc1cccc(CN2C(=O)N[C@H](Cc3ccccc3)[C@H](O)[C@H]2CCc2ccccc2)c1
Ki [1]: 157 nM

O=C1N(Cc2cccc(O)c2)[C@H](CCc2ccccc2)[C@@H](O)[C@@H](Cc2ccccc2)N1Cc1cccc(O)c1
IC90 (MT2): 115 nM | Cmax [2]: 120 nM

N#Cc1cc(CN2C(=O)N(Cc3ccccc3)[C@H](Cc3ccccc3)[C@H](O)[C@H]2CCc2ccccc2)ccc1F
Ki [1]: 33 nM

NC(=O)c1cccc(CN2C(=O)N(Cc3cccc(C(N)=O)c3)[C@H](Cc3ccc(F)cc3)[C@H](O)[C@H]2CCc2ccc(F)cc2)c1
Ki [1]: 0.31 nM | IC90 (MT2): 35 nM

O=C1N[C@H](Cc2ccccc2)[C@H](O)[C@H]2C(Cc3ccccc3)N12 (some centres undefined)
Ki [1]: 3000 nM

N#Cc1cccc(CN2C(=O)N3C(Cc4ccccc4)[C@@H]3[C@@H](O)[C@H]2Cc2ccccc2)c1 (some centres undefined)
Ki [1]: 2400 nM
